# Screening results as filed in PubChem.
# S1P4 antagonist: S1P4 receptor antagonists, primary screen, cell-based; Sphingosine 1-phosphate receptor 4 (Homo sapiens), O95977; S1P4-expressing cells, antagonist mode, reporter read-out; inhibition, % at 4.98 µM; hit rate 0.26% among 220,000; in the data active = inhibition above about 29%;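 also: 0% = wells stimulated with agonist and 100% = vehicle wells without agonist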
# Target sequence (O95977 whole entry, looked up): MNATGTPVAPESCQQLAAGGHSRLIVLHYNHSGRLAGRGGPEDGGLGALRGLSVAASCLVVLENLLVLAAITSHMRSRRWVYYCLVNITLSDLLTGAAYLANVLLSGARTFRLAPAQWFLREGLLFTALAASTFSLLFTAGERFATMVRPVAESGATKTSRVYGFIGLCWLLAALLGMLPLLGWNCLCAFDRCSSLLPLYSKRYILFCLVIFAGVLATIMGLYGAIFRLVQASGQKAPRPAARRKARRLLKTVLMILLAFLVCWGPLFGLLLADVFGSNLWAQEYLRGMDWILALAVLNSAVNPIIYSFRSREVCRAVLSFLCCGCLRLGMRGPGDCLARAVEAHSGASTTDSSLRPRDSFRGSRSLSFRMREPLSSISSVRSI
# S1P4 ag: S1P4 receptor agonists, primary screen, cell-based; Sphingosine 1-phosphate receptor 4 (Homo sapiens), O95977; AID 1509, 2009; S1P4-expressing cell line, agonist reporter assay; hit rate 0.35% among 220,000; activation, % at 4.98 µM; in the data active = activation above about 11%;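 also: 0% = DMSO vehicle and 100% = reference agonist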
# S1P3 antagonist: S1P3 receptor antagonists, primary screen, cell-based | CHO S1P3 NFAT-BLA reporter, FRET fluorescence, antagonist mode | inhibition, % at 4.98 µM | hit rate 0.27% among 170,000 | AID 485, 2006;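 active = inhibition above the plate cutoff, the mean inhibition of test wells on that plate plus 3 SD, cut at about 28% in these data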;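 also: cells challenged with S1P at its EC80 of 0.8 µM; blue over green emission ratio from cleaved BLA substrate after 4 h stimulation; 0% = S1P-stimulated wells and 100% = unstimulated DMSO-only wells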
# Pf gametocyte: late stage P. falciparum gametocyte viability inhibitors, primary screen, ATP luminescence, HTS. P. falciparum stage V gametocytes, 24 h. inhibition, % at 10.9 µM. hit rate 0.065% among 150,000. AID 743093, 2013;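 active = inhibition above the mean plus 3 SD of compounds within the control limits, set per campaign, cut at about 38% in these data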;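 also: 0% = DMSO wells and 100% = medium only without gametocytes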
# Calb biofilm kill: clotrimazole potentiators killing C. albicans biofilm, primary screen, 4-compound mixtures; C. albicans biofilm persisters + clotrimazole, fluorescence viability; primary screen in compound mixtures of four per well; inhibition, % at 7.6 µM; hit rate 0.02% among 120,000; AID 1242, 2008;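 active = inhibition above 30.3% in the primary screen of four-compound pools, then above 30% when the compound was retested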;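 also: compounds exposed to preformed 24 h biofilms for 48 h; 0% = untreated biofilm control and 100% = clotrimazole plus chlorhexidine kill blank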
#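 Assay system: C. albicans biofilms / Medium: RPMI/MOPS medium, pH 7.0 / Schedule: biofilm formation 24 h, compound exposure 48 h, 37 °C / Measured by: Alamar Blue fluorescence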
# An asterisk follows results filed as active; · = no result shown. The list is not random: actives were taken first. Their share in the collection is about 0.77%.
SMILES,S1P4 antagonist,S1P4 ag,S1P3 antagonist,Pf gametocyte,Calb biofilm kill
CCS(=O)(=O)N1CCC(C(=O)NCCN2CCOCC2)CC1,6,1,-26,-13,8
O=C(O)Cc1c(C(=O)O)[nH]c2ccc(C(=O)O)cc12,-5,2,-17,2,25
O=C(Nc1ccccc1NC(=O)c1ccco1)c1ccco1,0,1,69*,-37,·
O=C(Nc1cccnc1)c1ccc(C(=O)Nc2cccnc2)cc1,6,0,-14,-23,14
N=c1c(C(=O)NCc2ccc(F)cc2)cc2c(=O)n3ccccc3nc2n1CCCN1CCOCC1,-29,14*,-66,·,·
CC(C)CCn1c2ccccc2c2cc(CC(N)=O)ccc21,-10,-1,17,-4,27
CS(=O)(=O)c1ccc(C(=O)NCCN2C(=O)S/C(=C\c3cccnc3)C2=O)cc1[N+](=O)[O-],28,-1,-5,0,6
CCc1ccc(NC(=O)c2cc(-c3ccco3)on2)cc1,-3,1,59*,·,·
CCCCC(=O)Nc1nnn(CCC)n1,-18,-1,-14,·,·
Cc1ccc(CS(=O)(=O)CCC(=O)NCCCN2CCCC2)cc1,-15,1,82*,·,·
CN(C)c1ccc(N=Nc2nc3ccccc3n2C)cc1,-13,-2,18,49*,8
Cc1ccc(CS(=O)(=O)CCC(=O)NCCN2CCCCC2C)cc1 (stereo not given),-24,1,10,·,·
Cc1onc(NC(=O)CSCC(=O)O)c1Br,-3,0,-1,12,15
COc1cc(Cl)c(C)cc1NC(=O)c1ccc2c(SCC(=O)O)c3c(nc2c1)CCCC3,-3,2,7,-2,15
COc1ccc(Nc2nc(Cl)nc(NCCO)n2)cc1,-17,0,-4,2,20
COc1ccc2c(CC(=O)Nc3ccc(OC)c(NS(=O)(=O)c4ccc(F)cc4)c3)coc2c1,-18,0,81*,0,·
COC(=O)C(C)(C)ONC(=O)Nc1ccc(Br)cc1,6,-1,2,15,10
O=C(CSc1nnc(-c2ccc(Br)o2)n1Cc1ccccc1)c1ccccc1F,0,-1,58*,17,·
N/N=C/C(=N\Nc1ccc(Cl)cc1)C(=O)c1ccncc1,-10,-1,-6,45*,17
COC(C[C@@H](O)[C@@H](C)[C@H](O)COCc1ccccc1)OC,·,·,·,-24,15
Cc1cc(-c2ccccc2)nc(N/N=C/c2ccccc2F)n1,·,·,·,-18,·
Cc1ccc[n+](-c2nc([O-])sc2C=O)c1,-3,81*,-9,0,14
COc1ccc(-c2[nH]ncc2-c2csc(C)n2)c(O)c1,-26,2,-2,39*,-2
CC(Nc1ccccc1)c1cc(Cl)ccc1O (stereo not given),-3,0,·,8,9
Cc1cc(C(=O)CSc2nnc(-c3cccnc3)n2-c2ccccc2F)c(C)n1C,-54,27*,-9,-13,·
SMILES,S1P4 antagonist,S1P4 ag,S1P3 antagonist,Pf gametocyte,Calb biofilm kill
Cc1cc(NC(=O)CSc2nc(=O)cc(N)n2-c2ccc(Cl)cc2)no1,-13,1,-4,3,12
N#C/C(=C\c1ccncc1)c1nc2ccccc2o1,22,-1,-18,17,24
Cc1ccccc1CC1(CO)CCCN(C(=O)c2ccc3ncccc3c2)C1 (stereo not given),-8,2,5,2,0
O=C(NNC(=O)c1nn(-c2ccc(F)cc2)ccc1=O)c1ccccc1Cl,-13,-1,-1,-2,44
O/C(=C\Sc1nnc(Cc2ccccc2)o1)c1ccc(Br)cc1,-15,1,81*,·,·
COCn1c(-c2ccc(OC)c(OC)c2)nc2ccccc21,-3,2,10,-22,·
CCNc1nc2c(c(=O)[nH]c(=O)n2C)n1CC(C)C,-16,3,-10,·,·
O=C1C=CC(=O)N1CCCCCCN1C(=O)C=CC1=O,79*,0,5,-32,18
O=C(Nc1ccccc1N1CCN(c2ccc(F)cc2)CC1)c1ccccc1,-6,-1,62*,·,·
OCC1(Cc2ccccc2)CCN(Cc2cnc(-c3ccc(Cl)cc3)nc2)CC1,-17,1,6,42*,18
O=C(Cc1cccs1)Nc1ccon1,1,1,94*,·,·
O=C(Nc1ccc(Cl)cc1)Nc1ccccc1C(=O)NCc1ccco1,-7,1,54*,·,·
Cc1ccnc(-n2c(C)cc(/C=N/NC(=O)COc3cccc4cccnc34)c2C)c1,-19,2,9,9,24
O=c1c2ccccc2[nH]c(=S)n1CCCN1CCN(C2CCCCC2)CC1,-4,1,70*,-21,·
COc1ccc(-c2[nH]ncc2CN2CCCC2c2nonc2C)c(F)c1 (stereo not given),13,-2,3,39*,28
O=C(CC1Nc2ccccc2NC1=O)NCc1cccnc1 (stereo not given),-14,1,102*,·,·
CCN(CC)Cc1c(O)c(Cl)cc2c(C)cc(=O)oc12,-2,6,-20,·,-2
O=C(Nn1cnnc1)c1ccccc1CCc1ccccc1,-8,-1,64*,·,·
COc1ccc(NC(C)c2cc(Cl)ccc2O)cc1 (stereo not given),3,-2,63*,-54,·
COc1ccc(NC(=O)c2cc(-c3ccco3)on2)cc1,9,3,1,-5,4
CC(C)(C)OC(=O)N[C@@H](Cc1ccccc1)c1nnc(S(=O)(=O)Cc2ccccc2)o1,73*,-4,-9,2,·
CCCCNC(=O)CS(=O)Cc1nc(-c2ccc(C)cc2)oc1C (stereo not given),-5,1,-20,·,·
O=C(OCn1ncc(Cl)c(Cl)c1=O)c1cccc(C(F)(F)F)c1,34*,-4,·,·,·
Cc1ccc(-n2nc(C)c(Sc3ccccc3[N+](=O)[O-])c2N)cc1,-6,0,-15,-5,10
CCCOc1ccc(/C(O)=C2/C(=O)C(=O)N(CCN(C)C)C2c2ccncc2)cc1 (stereo not given),-3,36*,·,·,·
SMILES,S1P4 antagonist,S1P4 ag,S1P3 antagonist,Pf gametocyte,Calb biofilm kill
CCOC(=O)CC(NC(=O)c1ccc(C)cc1)c1ccc(OC)cc1 (stereo not given),11,2,-1,·,0
CCC(CO)[n+]1c(C)cc(/C=C2\Sc3ccccc3N2Cc2ccccc2)cc1C (stereo not given),3,0,0,15,35*
COc1ccc(C2=Nn3c(nnc3-c3ccccc3OC)SC2)cc1OC,6,-3,54*,-11,·
CC1(C)CC(=O)CC(=Nc2ccc(C(=O)O)cc2)C1,-8,0,103*,·,·
Cn1c(Cn2cnc([N+](=O)[O-])n2)nnc1SCC(=O)Nc1cccc(Cl)c1,-14,-1,11,-7,16
CCOC(=O)C1CCCN(C(=O)c2cnn3c(C(F)F)cc(-c4ccc(C)cc4)nc23)C1 (stereo not given),-7,1,76*,5,·
